Results published in ChEMBL document CHEMBL1156912, “Subtlety of the structure-affinity and structure-efficacy relationships around a nonpeptide oxytocin receptor agonist” (J Med Chem, 2010).
Activity calls are given as the source filed them. The rule behind the calls is not given here.

Legend:
Oxytocin receptor [1] = molecular target: T1, Oxytocin receptor (Homo sapiens, UniProt P30559); assay: Displacement of [3H]AVP from human oxytocin receptor expressed in CHO cells; type: cell-based; settings: read-out: Ki
T1 sequence (P30559 whole entry): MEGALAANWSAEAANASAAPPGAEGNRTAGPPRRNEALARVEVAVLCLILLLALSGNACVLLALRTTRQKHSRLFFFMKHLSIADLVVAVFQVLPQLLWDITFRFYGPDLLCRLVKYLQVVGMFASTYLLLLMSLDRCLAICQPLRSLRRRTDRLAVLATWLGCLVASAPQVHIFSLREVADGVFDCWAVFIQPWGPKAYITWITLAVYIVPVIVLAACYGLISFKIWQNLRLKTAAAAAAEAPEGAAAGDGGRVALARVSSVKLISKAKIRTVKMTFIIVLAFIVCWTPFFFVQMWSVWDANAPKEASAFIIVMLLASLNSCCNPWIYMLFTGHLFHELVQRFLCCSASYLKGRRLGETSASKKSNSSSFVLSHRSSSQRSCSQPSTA
How it was run: (§1)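 Membranes came from CHO cells stably expressing the human receptor; OT-R and V1a-R cells were treated overnight with 5 mM butyrate. Membrane protein was 10–15 μg (OT, V1a) or 5 μg (V2), incubated 30 min at 30 °C in 50 mM Tris-HCl, 5 mM MgCl2, 1 mg/mL BSA, pH 7.4, with 1–2 nM [3H]AVP and competitor 0.1 pM–100 μM. Nonspecific binding: 10 μM AVP. Filtration, then Ki via Cheng–Prusoff. Mean ± SEM of ≥3 experiments in triplicate.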

[2] = molecular target: T2, Oxytocin receptor (Homo sapiens) (UniProt P30559); assay: Activity at human oxytocin receptor expressed in CHO cells assessed as inositol phosphate accumulation; type: functional, cell-based
T2 sequence (whole entry): T1 sequence (P30559 whole entry)
How it was run: (§2)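 Agonist mode on CHO cells stably expressing human OT receptor: 30 min at 37 °C with ligand, 10 fM–100 μM, ≤1% final DMSO. IP1 accumulation was read by IP-One HTRF, ΔF from the 665/620 ratio. K_act is the EC50 from the sigmoidal fit. Emax is % of the 1 μM OT maximal response. Single-concentration lines are % of OT maximum, n = 2. Mean of ≥3 experiments in triplicate.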

[3] = molecular target: T2, Oxytocin receptor (Homo sapiens); assay: Activity at human oxytocin receptor expressed in CHO cells assessed as inositol phosphate accumulation at 1 uM; type: functional, cell-based; how it was run: as §2
Vasopressin V1a receptor [4] = molecular target: T3, Vasopressin V1a receptor (Homo sapiens, UniProt P37288); assay: Displacement of [3H]AVP from human vasopressin V1a receptor expressed in CHO cells; type: cell-based; settings: read-out: Ki; how it was run: as §1
Target sequence in this assay (P37288 whole entry): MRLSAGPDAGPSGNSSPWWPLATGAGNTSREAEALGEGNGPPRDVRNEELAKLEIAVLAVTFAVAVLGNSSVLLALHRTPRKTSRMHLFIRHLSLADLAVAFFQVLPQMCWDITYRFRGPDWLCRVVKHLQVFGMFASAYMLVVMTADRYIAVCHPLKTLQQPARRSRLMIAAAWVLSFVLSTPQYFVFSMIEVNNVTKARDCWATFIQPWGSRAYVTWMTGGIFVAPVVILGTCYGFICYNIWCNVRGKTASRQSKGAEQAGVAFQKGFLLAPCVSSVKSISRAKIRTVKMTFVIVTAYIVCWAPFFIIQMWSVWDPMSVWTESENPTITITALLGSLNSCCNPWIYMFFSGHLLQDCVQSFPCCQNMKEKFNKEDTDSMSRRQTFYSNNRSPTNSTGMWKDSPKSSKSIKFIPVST

Vasopressin V1a receptor [5] = molecular target: T3, Vasopressin V1a receptor; assay: Activity at human vasopressin V1a receptor expressed in CHO cells assessed as inositol phosphate accumulation; type: functional, cell-based
How it was run: (§3)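 Human V1a-expressing CHO cells, 80000 cells/well, exposed to ligand for 30 min at 37 °C. IP1 was measured by HTRF IP-One. EC50 (K_act) from the dose–response curve. Emax is relative to the 1 μM AVP maximum. Weak responses are reported as % of AVP maximum at 1 μM ligand.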
Target sequence in this assay (P37288 whole entry, looked up): as the sequence (P37288 whole entry) above

Vasopressin V1a receptor [6] = molecular target: T3, Vasopressin V1a receptor; assay: Activity at human vasopressin V1a receptor expressed in CHO cells assessed as inhibition of agonist-induced inositol phosphate accumulation; type: functional, cell-based
How it was run: (§4)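 Human V1a receptor in stably transfected CHO cells, seeded at 80000 cells/well overnight. Cells were preincubated 10 min at 37 °C with ligand (10 fM–100 μM, ≤1% final DMSO), then challenged with 2 nM AVP for 30 min. IP1 was read by IP-One HTRF. K_inact was derived by Cheng–Prusoff-type correction using AVP K_act 1.20 nM. Fixed-concentration lines are % inhibition, n = 2.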
Target sequence in this assay (P37288 whole entry, looked up): as the sequence (P37288 whole entry) above

Vasopressin V2 receptor [7] = molecular target: T4, Vasopressin V2 receptor (Homo sapiens, UniProt P30518); assay: Displacement of [3H]AVP from human vasopressin V2 receptor expressed in CHO cells; type: cell-based; settings: read-out: Ki; how it was run: as §1
T4 sequence (P30518 whole entry): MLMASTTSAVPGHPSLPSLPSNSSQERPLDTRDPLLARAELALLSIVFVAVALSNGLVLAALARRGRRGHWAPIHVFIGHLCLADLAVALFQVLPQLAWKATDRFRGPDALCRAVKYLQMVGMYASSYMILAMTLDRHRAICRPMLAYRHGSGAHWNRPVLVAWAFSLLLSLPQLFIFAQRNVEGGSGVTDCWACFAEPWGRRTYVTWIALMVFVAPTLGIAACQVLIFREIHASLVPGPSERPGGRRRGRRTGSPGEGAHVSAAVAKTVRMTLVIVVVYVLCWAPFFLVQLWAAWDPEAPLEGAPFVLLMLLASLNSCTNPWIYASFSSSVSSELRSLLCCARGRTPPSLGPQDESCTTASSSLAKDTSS

Vasopressin V2 receptor [8] = molecular target: T4, Vasopressin V2 receptor; assay: Activity at human vasopressin V2 receptor expressed in CHO cells assessed as cAMP accumulation; type: functional, cell-based
How it was run: (§5)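 V2-R agonism in CHO cells at 1000 cells/well, stimulated 30 min at 37 °C in D-MEM containing 0.1 mM Ro-20-1724 and 1 mg/mL BSA. cAMP was read by cAMP dynamic 2 HTRF. K_act from the sigmoidal fit. Emax is % of the 0.1 μM AVP response. Single-concentration values are % of AVP maximum.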

Vasopressin V2 receptor [9] = molecular target: T4, Vasopressin V2 receptor; assay: Activity at human vasopressin V2 receptor expressed in CHO cells assessed as cAMP accumulation at 1 uM; type: functional, cell-based; how it was run: as §5
[10] = molecular target: T2, Oxytocin receptor (Homo sapiens); assay: Activity at human oxytocin receptor expressed in CHO cells assessed as inhibition of agonist-induced inositol phosphate accumulation at 1 uM; type: functional, cell-based; set-up: scale not given: the % may be the effect or the level left
Vasopressin V1a receptor [11] = molecular target: T3, Vasopressin V1a receptor; assay: Activity at human vasopressin V1a receptor expressed in CHO cells by NFAT-luciferase gene reporter assay; type: cell-based
Vasopressin V2 receptor [12] = molecular target: T4, Vasopressin V2 receptor; assay: Activity at human vasopressin V2 receptor expressed in CHO cells assessed as inhibition of agonist-induced cAMP accumulation at 1 uM; type: functional, cell-based
[13] = molecular target: T2, Oxytocin receptor (Homo sapiens); assay: Activity at human oxytocin receptor expressed in CHO cells assessed as inhibition of agonist-induced inositol phosphate accumulation at 10 uM; type: functional, cell-based; set-up: scale not given: the % may be the effect or the level left
Vasopressin V1a receptor [14] = molecular target: T3, Vasopressin V1a receptor; assay: Activity at human vasopressin V1a receptor expressed in CHO cells assessed as inositol phosphate accumulation at 1 uM; type: functional, cell-based; how it was run: as §3
Target sequence in this assay (P37288 whole entry, looked up): as the sequence (P37288 whole entry) above

[15] = molecular target: T2, Oxytocin receptor (Homo sapiens); assay: Activity at human oxytocin receptor expressed in CHO cells assessed as inhibition of agonist-induced inositol phosphate accumulation; type: functional, cell-based
Vasopressin V1a receptor [16] = molecular target: T3, Vasopressin V1a receptor; assay: Activity at human vasopressin V1a receptor expressed in CHO cells assessed as inhibition of agonist-induced inositol phosphate accumulation at 1 uM; type: functional, cell-based; set-up: scale not given: the % may be the effect or the level left; how it was run: as §4
Target sequence in this assay (P37288 whole entry, looked up): as the sequence (P37288 whole entry) above

[17] = molecular target: T2, Oxytocin receptor (Homo sapiens); assay: Activity at human oxytocin receptor expressed in CHO cells assessed as inositol phosphate accumulation up to 10 uM; type: functional, cell-based
How it was run: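 CHO cells stably expressing human OT receptor, seeded 80000 cells/well overnight at 37 °C. Ligands 10 fM to 100 μM (≤1% DMSO) in IP-One stimulation buffer, 30 min at 37 °C with 5% CO₂. IP₁ read by HTRF at 665/620 nm. EC50 (K_act) from sigmoidal curves; Emax as % of 1 μM OT maximum. Triplicate wells, ≥3 experiments.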

Vasopressin V2 receptor [18] = molecular target: T4, Vasopressin V2 receptor; assay: Activity at human vasopressin V2 receptor expressed in CHO cells assessed as inhibition of agonist-induced cAMP accumulation; type: functional, cell-based
Vasopressin V2 receptor [19] = molecular target: T4, Vasopressin V2 receptor; assay: Activity at human vasopressin V2 receptor expressed in CHO cells assessed as inhibition of agonist-induced cAMP accumulation at 10 uM; type: functional, cell-based; set-up: Activity: scale not given: the % may be the effect or the level left
Vasopressin V1a receptor [20] = molecular target: T3, Vasopressin V1a receptor; assay: Activity at human vasopressin V1a receptor expressed in CHO cells assessed as inositol phosphate accumulation up to 100 uM; type: functional, cell-based; how it was run: as §3
Target sequence in this assay (P37288 whole entry, looked up): as the sequence (P37288 whole entry) above

Vasopressin V2 receptor [21] = molecular target: T4, Vasopressin V2 receptor; assay: Activity at human vasopressin V2 receptor expressed in CHO cells assessed as cAMP accumulation up to 100 uM; type: functional, cell-based; how it was run: as §5
Vasopressin V1a receptor [22] = molecular target: T3, Vasopressin V1a receptor; assay: Activity at human vasopressin V1a receptor expressed in CHO cells assessed as inhibition of agonist-induced inositol phosphate accumulation at 10 uM; type: functional, cell-based; set-up: scale not given: the % may be the effect or the level left; how it was run: as §4
Target sequence in this assay (P37288 whole entry, looked up): as the sequence (P37288 whole entry) above

Vasopressin V1a receptor [23] = molecular target: T3, Vasopressin V1a receptor; assay: Activity at human vasopressin V1a receptor expressed in CHO cells assessed as inhibition of agonist-induced inositol phosphate accumulation at 100 uM; type: functional, cell-based; set-up: scale not given: the % may be the effect or the level left; how it was run: as §4
Vasopressin V2 receptor [24] = molecular target: T4, Vasopressin V2 receptor; assay: Activity at human vasopressin V2 receptor expressed in CHO cells assessed as inhibition of agonist-induced cAMP accumulation at 100 uM; type: functional, cell-based; set-up: scale not given: the % may be the effect or the level left
Vasopressin V2 receptor [25] = molecular target: T4, Vasopressin V2 receptor; assay: Activity at human vasopressin V2 receptor expressed in CHO cells assessed as cAMP accumulation at 10 uM; type: functional, cell-based; how it was run: as §5
Oxytocin receptor [26] = molecular target: T1, Oxytocin receptor; assay: Activity at human oxytocin receptor expressed in CHO cells by NFAT-luciferase gene reporter assay; type: cell-based
Vasopressin V2 receptor [27] = molecular target: T4, Vasopressin V2 receptor; assay: Activity at human vasopressin V2 receptor expressed in CHO cells by cAMP dynamic 2 assay

Ki (Oxytocin receptor [1]) | Ki (Vasopressin V1a receptor [4]) | Kinact (Vasopressin V1a receptor [6]) | Ki (Vasopressin V2 receptor [7]) | Kact (Vasopressin V2 receptor [8]) | Emax (Vasopressin V2 receptor [9]) | Activity [10] | Activity (Vasopressin V2 receptor [12]) | Activity [13] | Activity (Vasopressin V1a receptor [14]) | Kinact [15] | SMILES | Activity (Vasopressin V2 receptor [9]) | Activity (Vasopressin V1a receptor [16]) | Activity [17] | also measured
147 nM | 330 nM | 271 nM | > 1000 nM | 599 nM | 84% | 16% | inactive | – | – | – | Cc1cc(C(=O)N2Cc3cnn(C)c3Nc3ccccc32)ccc1CNC(=O)N1CCC[C@H]1C(=S)N1CCCN(C)CC1 | – | – | – | Kact [2]: 667 nM; Emax [3]: 58%; Activity (Vasopressin V1a receptor [5]): inactive; Activity (Vasopressin V1a receptor [11]): inactive
> 5000 nM | 170 nM | 134 nM | > 1000 nM | – | 16% | 30% | – | inactive | inactive | – | Cc1cc(C(=O)N2Cc3cnn(C)c3Nc3ccccc32)ccc1CNC(=O)N(C)C | – | – | – | –
111 nM | 37 nM | 412 nM | 6.4 nM | – | – | – | – | – | inactive | 557 nM | Cc1cc(C(=O)N2Cc3cnn(C)c3Nc3ccccc32)ccc1NC(=O)c1ccccc1-c1ccccc1 | inactive | – | inactive | Kinact (Vasopressin V2 receptor [18]): 1.1 nM
> 5000 nM | > 5000 nM | – | > 5000 nM | – | – | – | – | 17% | – | – | CN1CCCN(C(=S)[C@@H]2CCCN2C(=O)NCc2ccc(C(=O)N3Cc4cccn4Cc4ccccc43)c(Cl)c2)CC1 | – | – | – | Activity (Vasopressin V2 receptor [19]): 25%; Activity (Vasopressin V1a receptor [20]): inactive; Activity (Vasopressin V2 receptor [21]): inactive; Activity (Vasopressin V1a receptor [22]): 7%; Activity (Vasopressin V1a receptor [23]): 92%; Activity (Vasopressin V2 receptor [24]): 94%; Activity (Vasopressin V2 receptor [25]): 13%
199 nM | 344 nM | – | 50 nM | 9.5 nM | 75% | – | inactive | – | inactive | 488 nM | Cc1ccn(-c2ccc(C(=O)N3Cc4cccn4Cc4ccccc43)c(Cl)c2)n1 | – | 33% | – | Activity [3]: inactive; EC50 (Oxytocin receptor [26]): 125 nM; EC50 (Vasopressin V1a receptor [11]): 465 nM; EC50 (Vasopressin V2 receptor [27]): 39.9 nM

SMILES | Ki (Oxytocin receptor [1]) | Ki (Vasopressin V1a receptor [4]) | Kinact (Vasopressin V1a receptor [6]) | Ki (Vasopressin V2 receptor [7]) | Kact (Vasopressin V2 receptor [8]) | Emax (Vasopressin V2 receptor [9]) | Activity [10] | Activity (Vasopressin V2 receptor [12]) | Activity [13] | Activity (Vasopressin V1a receptor [14]) | Kinact [15] | Activity (Vasopressin V2 receptor [9]) | Activity (Vasopressin V1a receptor [16]) | Activity [17] | also measured
Cc1cc(C(=O)N2CCC(N3C(=O)OCc4ccccc43)CC2)ccc1CNC(=O)N1CCC[C@H]1C(=S)N1CCCN(C)CC1 | 245 nM | > 5000 nM | – | – | – | – | – | inactive | – | inactive | 383 nM | inactive | inactive | inactive | –
